# Experiments:
# Cavia porcellus [1] = species: Cavia porcellus; assay: In vitro bronchodilatory activity in guinea pig isolated tracheal strips; assay type: functional; details: Trachea
# [2] = tested on: Thromboxane-A synthase (Oryctolagus cuniculus); assay: Tested in vitro against rabbit thromboxane A2 synthetase (TXA2) at 1 uM
# [3] = target: T1, Thromboxane-A synthase (Rattus norvegicus) (UniProt P49430); assay: Tested ex vivo against TXA2 production in rat serum at 1 hr after peroral dose of 30 mg/kg and anesthetized with ether; assay type: functional, organism-based; design: dose 30 mg/kg
# T1 sequence (whole entry): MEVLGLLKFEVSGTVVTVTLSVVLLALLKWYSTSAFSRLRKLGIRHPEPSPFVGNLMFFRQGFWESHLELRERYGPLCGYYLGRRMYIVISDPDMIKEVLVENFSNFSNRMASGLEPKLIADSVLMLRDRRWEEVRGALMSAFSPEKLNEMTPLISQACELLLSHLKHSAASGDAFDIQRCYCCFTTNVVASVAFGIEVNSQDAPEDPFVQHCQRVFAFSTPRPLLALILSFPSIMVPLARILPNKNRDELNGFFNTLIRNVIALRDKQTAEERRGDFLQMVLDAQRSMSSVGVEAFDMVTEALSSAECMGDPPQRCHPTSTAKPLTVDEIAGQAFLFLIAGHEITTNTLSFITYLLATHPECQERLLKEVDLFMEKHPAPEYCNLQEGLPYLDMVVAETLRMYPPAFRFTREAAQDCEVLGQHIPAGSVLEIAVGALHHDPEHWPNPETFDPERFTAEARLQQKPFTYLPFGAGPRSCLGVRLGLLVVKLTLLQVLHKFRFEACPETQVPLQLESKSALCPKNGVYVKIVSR
# Procedure, shortened: (§1)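 Male SD rats (240–260 g), fasted 20 h, dosed orally with compound in 0.5% carboxymethylcellulose or vehicle alone. At 1 h, ether anesthesia and 2 mL cardiac blood taken and clotted at 37 °C for 90 min.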
# [4] = target: T1, Thromboxane-A synthase (Rattus norvegicus); assay: Tested ex vivo against TXA2 production in male SD rats at 1 hr after peroral dose of 30 mg/kg and anesthetized with ether; assay type: functional, organism-based; design: dose 30 mg/kg; procedure, shortened: as §1
# Cavia porcellus [5] = assay: In vivo inhibitory effect on airway constriction induced by histamine 2-5 ug/kg iv at 1 min after 10 mg/kg iv dose of compound; assay type: functional
# Procedure, shortened: (§2)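 Male Dunkin-Hartley guinea pigs anesthetized with pentobarbital 35 mg/kg ip, jugular vein and trachea cannulated, ventilated at 10 mL/kg, 60 strokes/min. Insufflation pressure recorded. Histamine 2–5 μg/kg iv repeated every 10 min until a reproducible control response. Compound 10 mg/kg iv 1 min before the next challenge.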
# Cavia porcellus [6] = assay: In vivo inhibitory effect on airway constriction induced by histamine 2-5 micro g/kg iv at 1 min after 10 mg/kg iv dose of compound; assay type: functional; procedure, shortened: as §2
# Rattus norvegicus [7] = assay: Tested ex vivo against serum TXB2 production at 1 hr after oral dose of 3 mg/kg of drug to rat; assay type: functional; procedure, shortened: as §1
# Rattus norvegicus [8] = assay: Tested ex vivo against serum TXB2 production at 1 hr after oral dose of 30 mg/kg of drug to rat; assay type: functional; procedure, shortened: as §1
smiles,measurement,setting,value
NCCn1nc(-c2cccnc2)c2ccccc2c1=O,IC50,Cavia porcellus [1],> 100 µM
same,inhibition,[2],29%
O=C(O)Cn1nc(-c2cccnc2)c2ccccc2c1=O,IC50,Cavia porcellus [1],> 100 µM
same,inhibition,[2],13%
CCCn1nc(-c2cccnc2)c2ccccc2c1=O,IC50,Cavia porcellus [1],3.16 µM
same,inhibition,[2],86%
same,inhibition,[3],93%
COCCn1nc(-c2cccnc2)c2ccccc2c1=O,IC50,Cavia porcellus [1],9.33 µM
same,inhibition,[2],55%
Oc1nnc(-c2nccs2)c2ccccc12,IC50,Cavia porcellus [1],4.57 µM
same,inhibition,[4],23%
O=c1c2ccccc2c(-c2cccnc2)nn1CC1CCCCC1,IC50,Cavia porcellus [1],0.209 µM
same,inhibition,[2],98%
CCn1nc(-c2nccs2)c2ccccc2c1=O,IC50,Cavia porcellus [1],3.16 µM
same,inhibition,[2],4%
same,inhibition,[3],5%
Oc1nnc(-n2cncn2)c2ccccc12,IC50,Cavia porcellus [1],16.6 µM
O=c1c2ccccc2c(-c2cccnc2)nn1Cc1cccc(Cl)c1,IC50,Cavia porcellus [1],4.17 µM
same,inhibition,[2],95%
O=c1c2ccccc2c(-c2cccnc2)nn1CCSc1ncccn1,IC50,Cavia porcellus [1],11 µM
same,inhibition,[2],86%
CCOC(=O)CCCn1nc(-c2cccnc2)c2ccccc2c1=O,IC50,Cavia porcellus [1],10 µM
same,inhibition,[2],95%
CCn1nc(-c2cncs2)c2ccccc2c1=O,IC50,Cavia porcellus [1],0.562 µM
same,inhibition,[2],77%
same,inhibition,[3],69%
CCn1nc(-c2cnccn2)c2ccccc2c1=O,IC50,Cavia porcellus [1],11 µM
same,inhibition,[2],37%
O=c1c2ccccc2c(-c2cccnc2)nn1Cc1ccccc1,IC50,Cavia porcellus [1],2.45 µM
same,inhibition,[2],97%
same,inhibition,[3],86%
O=C(O)CCCn1nc(-c2cccnc2)c2ccccc2c1=O,IC50,Cavia porcellus [1],> 100 µM
same,inhibition,[2],73%
Cn1nc(-c2cccnc2)c2ccccc2c1=O,inhibition in vivo at 10 mg/kg,Cavia porcellus [5],97%
same,IC50,Cavia porcellus [1],11.5 µM
same,inhibition,[2],63%
same,inhibition,[3],94%
CCn1nc(-n2ccnc2)c2ccccc2c1=O,IC50,Cavia porcellus [1],5.37 µM
same,inhibition,[2],53%
same,inhibition,[3],72%
Oc1nnc(-c2cncs2)c2ccccc12,IC50,Cavia porcellus [1],1.2 µM
same,inhibition,[2],38%
same,inhibition,[3],70%
CC(C)Cn1nc(-c2cncs2)c2ccccc2c1=O,IC50,Cavia porcellus [1],2.4 µM
O=c1c2ccccc2c(-c2cccnc2)nn1C1CCCC1,IC50,Cavia porcellus [1],2.75 µM
same,inhibition,[2],97%
same,inhibition,[3],80%
CCn1nc(-c2cncnc2)c2ccccc2c1=O,IC50,Cavia porcellus [1],9.55 µM
same,inhibition,[2],26%
O=c1c2ccccc2c(-c2cccnc2)nn1CCCCSc1ncccn1,IC50,Cavia porcellus [1],6.17 µM
same,inhibition,[2],96%
O=C(O)c1ccc(Cn2nc(-c3cccnc3)c3ccccc3c2=O)cc1,IC50,Cavia porcellus [1],17 µM
same,inhibition,[2],64%
CC(C)n1nc(-c2cccnc2)c2ccccc2c1=O,IC50,Cavia porcellus [1],3.09 µM
same,inhibition,[2],87%
same,inhibition,[3],82%
O=c1c2ccccc2c(-c2cccnc2)nn1S(=O)(=O)c1ccccc1,IC50,Cavia porcellus [1],14.8 µM
same,inhibition,[2],96%
CC(C)n1nc(-c2cncs2)c2ccccc2c1=O,IC50,Cavia porcellus [1],3.39 µM
same,inhibition,[4],71%
O=c1c2ccccc2c(-c2cccnc2)nn1CCO,IC50,Cavia porcellus [1],4.57 µM
same,inhibition,[2],69%
CCn1nc(-n2cncn2)c2ccccc2c1=O,IC50,Cavia porcellus [1],15.8 µM
same,inhibition,[2],0%
CCCCn1nc(-c2cccnc2)c2ccccc2c1=O,IC50,Cavia porcellus [1],2.29 µM
same,inhibition,[2],91%
same,inhibition,[3],100%
CC(C)NC(=O)CCCn1nc(-c2cccnc2)c2ccccc2c1=O,IC50,Cavia porcellus [1],64.6 µM
same,inhibition,[2],89%
CCCCCCCCn1nc(-c2cccnc2)c2ccccc2c1=O,IC50,Cavia porcellus [1],21.9 µM
same,inhibition,[2],99%
O=C(c1cccs1)n1nc(-c2cccnc2)c2ccccc2c1=O,IC50,Cavia porcellus [1],12.3 µM
same,inhibition,[2],37%
C=CCn1nc(-c2cccnc2)c2ccccc2c1=O,inhibition in vivo at 10 mg/kg,Cavia porcellus [6],100%
same,IC50,Cavia porcellus [1],2.14 µM
same,inhibition,[2],70%
same,inhibition,[3],82%
CC(C)=CCn1nc(-c2cccnc2)c2ccccc2c1=O,IC50,Cavia porcellus [1],1.38 µM
same,inhibition,[2],94%
O=c1c2ccccc2c(-c2cccnc2)nn1CCNS(=O)(=O)c1ccccc1,IC50,Cavia porcellus [1],26.3 µM
same,inhibition,[2],93%
Oc1nnc(-c2cccnc2)c2ccccc12,IC50,Cavia porcellus [1],10.2 µM
same,inhibition,[2],26%
same,inhibition,[3],78%
O=c1c2ccccc2c(-c2cccnc2)nn1CCn1ccnc1,inhibition in vivo at 10 mg/kg,Cavia porcellus [6],97%
same,inhibition,[2],37%
O=c1c2ccccc2c(-c2cccnc2)nn1CCSc1ccccc1,IC50,Cavia porcellus [1],9.12 µM
same,inhibition,[4],52%
O=C1c2ccccc2C(=O)N1CCn1nc(-c2cccnc2)c2ccccc2c1=O,IC50,Cavia porcellus [1],21.9 µM
same,inhibition,[2],87%
COC(=O)c1ccc(Cn2nc(-c3cccnc3)c3ccccc3c2=O)cc1,IC50,Cavia porcellus [1],5.89 µM
same,inhibition,[2],95%
CCOC(=O)Cn1nc(-c2cccnc2)c2ccccc2c1=O,IC50,Cavia porcellus [1],43.7 µM
same,inhibition,[2],28%
same,inhibition,[3],0%
O=c1c2ccccc2c(-c2cccnc2)nn1CCSC1=NCCS1,IC50,Cavia porcellus [1],10.5 µM
O=c1c2ccccc2c(-c2cccnc2)nn1CCn1cnnn1,IC50,Cavia porcellus [1],24 µM
same,inhibition,[2],43%
same,inhibition,[3],77%
CC(=O)OCCn1nc(-c2cccnc2)c2ccccc2c1=O,IC50,Cavia porcellus [1],9.77 µM
same,inhibition,[2],32%
Oc1nnc(-n2ccnc2)c2ccccc12,IC50,Cavia porcellus [1],8.32 µM
same,inhibition,[3],87%
O=C(O)/C=C/c1ccc(Cn2ccnc2)cc1 [OZAGREL],inhibition in vivo at 3 mg/kg,Rattus norvegicus [7],86%
same,inhibition in vivo at 30 mg/kg,Rattus norvegicus [8],92%
same,inhibition in vivo at 10 mg/kg,Cavia porcellus [6],0%
same,IC50,Cavia porcellus [1],> 1000 µM
same,inhibition,[3],92%
CC(=O)Cn1nc(-c2cccnc2)c2ccccc2c1=O,IC50,Cavia porcellus [1],40.7 µM
same,inhibition,[2],13%
